Test results: ChEMBL document CHEMBL3871264, “Design of a novel thiophene inhibitor of 15-lipoxygenase-1 with both anti-inflammatory and neuroprotective properties” (Eur J Med Chem, 2016)
Activity calls are given as the source filed them. The rule behind the calls is not given here.

T1: Polyunsaturated fatty acid lipoxygenase ALOX15 (Mus musculus) (UniProt P39654)
T1 sequence (whole entry): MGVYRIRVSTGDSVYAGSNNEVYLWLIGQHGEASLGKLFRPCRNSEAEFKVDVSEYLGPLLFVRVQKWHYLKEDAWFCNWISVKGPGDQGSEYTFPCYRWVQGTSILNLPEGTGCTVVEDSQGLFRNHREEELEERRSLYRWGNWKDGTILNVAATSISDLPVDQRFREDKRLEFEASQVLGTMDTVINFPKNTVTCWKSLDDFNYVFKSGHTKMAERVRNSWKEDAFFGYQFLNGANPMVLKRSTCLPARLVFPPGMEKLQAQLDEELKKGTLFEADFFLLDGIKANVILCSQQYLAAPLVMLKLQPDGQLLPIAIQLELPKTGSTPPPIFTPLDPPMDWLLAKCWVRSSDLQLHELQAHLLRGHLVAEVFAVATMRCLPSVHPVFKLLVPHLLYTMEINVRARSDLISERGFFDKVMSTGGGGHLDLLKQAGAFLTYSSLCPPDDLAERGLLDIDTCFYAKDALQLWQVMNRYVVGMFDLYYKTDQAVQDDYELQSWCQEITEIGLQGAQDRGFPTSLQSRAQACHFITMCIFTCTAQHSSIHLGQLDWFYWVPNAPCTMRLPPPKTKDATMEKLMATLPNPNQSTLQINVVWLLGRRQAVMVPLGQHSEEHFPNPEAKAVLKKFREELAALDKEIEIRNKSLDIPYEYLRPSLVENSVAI

T2: Polyunsaturated fatty acid lipoxygenase ALOX15 (Homo sapiens, UniProt P16050)
T2 sequence (P16050 whole entry): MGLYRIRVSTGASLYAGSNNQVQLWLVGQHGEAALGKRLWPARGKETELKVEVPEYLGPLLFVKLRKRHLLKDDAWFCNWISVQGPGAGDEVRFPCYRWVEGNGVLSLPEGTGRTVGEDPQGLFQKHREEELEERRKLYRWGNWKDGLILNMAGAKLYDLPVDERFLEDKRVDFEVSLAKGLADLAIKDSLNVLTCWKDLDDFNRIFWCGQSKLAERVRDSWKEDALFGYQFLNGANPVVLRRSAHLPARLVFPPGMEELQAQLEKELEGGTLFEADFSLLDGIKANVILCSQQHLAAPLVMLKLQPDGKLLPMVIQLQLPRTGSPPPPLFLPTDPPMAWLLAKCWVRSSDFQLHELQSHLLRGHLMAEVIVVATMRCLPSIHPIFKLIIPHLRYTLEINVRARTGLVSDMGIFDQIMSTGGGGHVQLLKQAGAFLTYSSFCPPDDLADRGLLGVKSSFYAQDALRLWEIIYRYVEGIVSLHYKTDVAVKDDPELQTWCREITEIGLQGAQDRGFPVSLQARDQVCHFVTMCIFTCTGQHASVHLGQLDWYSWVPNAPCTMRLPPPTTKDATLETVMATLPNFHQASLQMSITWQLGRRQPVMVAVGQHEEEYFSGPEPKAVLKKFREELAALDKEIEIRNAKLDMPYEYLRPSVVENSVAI

B1: Polyunsaturated fatty acid lipoxygenase ALOX15 (Homo sapiens), P16050 (protein)
chain: T2 sequence (P16050 whole entry)

biological target: T1, Polyunsaturated fatty acid lipoxygenase ALOX15 (Mus musculus); test: Inhibition of 15-LOX-1 in mouse HT22 cells assessed as protection against glutamate-induced cell death by measuring increase in cell viability at 1 uM cotreated with glutamate measured for 16 to 20 hrs by MTT assay; assay type: cell-based; settings: HT-22, in the assay text read “14 to 16 hrs” for “16 to 20 hrs”
Procedure, shortened: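 HT-22 cells were seeded at 8x10^3 per well and incubated overnight. They were challenged with 4 mM glutamate in DMEM/10% FCS. Inhibitor was given either with glutamate (1-20 µM; PD146176 at 1 µM) or added at 5 or 10 µM 2, 4, 6 or 8 h after glutamate. After 14-16 h, MTT was added at 0.5 mg/mL for 1 h at 37 °C. Formazan was dissolved in DMSO and read at 570 nm minus 630 nm background, expressed relative to control. Three experiments were run with 6-8 replicates each.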

| Molecule | inhibition |
| --- | --- |
| c1ccc2c(c1)SCc1c-2[nH]c2ccccc12 | Active |

compound: CCCCNC(=O)c1cc(-c2ccccc2)sc1N; test: Competitive inhibition of human 15-LOX-1 assessed as apparent Km at 5 uM by Lineweaver-Burk plot analysis (reference value: 9.1 +/- 3.4 microM); settings: not given
Procedure, shortened: (§1)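 Purified enzyme activity was read as UV absorbance at 234 nm of the product formed from linoleic acid substrate, in 96-well format. Substrate-dependence runs were done with and without inhibitor. Apparent Km and Vmax were derived from Lineweaver-Burk plots.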

| Molecule | Km |
| --- | --- |
| B1 | 14.2 µM |

biological target: T1, Polyunsaturated fatty acid lipoxygenase ALOX15 (Mus musculus); test: Inhibition of 15-LOX-1 in mouse HT22 cells assessed as protection against glutamate-induced cell impedance at 1 uM cotreated with glutamate up to 16 hrs by real time cell viability assay; assay type: cell-based; settings: HT-22
Procedure, shortened: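 HT-22 cells were seeded at 8x10^3 per well, incubated overnight, then given 4 mM glutamate. Inhibitor was either co-applied (1-20 µM; PD146176 at 1 µM) or added at 10 µM 2, 4, 6 or 8 h after glutamate. Impedance was recorded in real time for 16-20 h, with cell index normalized just before glutamate addition.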

| Molecule | inhibition |
| --- | --- |
| c1ccc2c(c1)SCc1c-2[nH]c2ccccc12 | Active |

biological target: T1, Polyunsaturated fatty acid lipoxygenase ALOX15 (Mus musculus); test: Inhibition of 15-LOX-1 in mouse HT22 cells assessed as inhibition of glutamate-induced lipid peroxidation at 1 uM incubated for 14 to 16 hrs by BODIPY 581/591 C11 staining based FACS analysis; assay type: cell-based; settings: HT-22
Procedure, shortened: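 HT-22 cells were seeded at 5x10^4 per well and incubated overnight. They were then exposed to 4 mM glutamate in DMEM/10% FCS, with or without 10 µM test inhibitor or 1 µM PD146176, for 6-7 h or 14-16 h. Cells were stained with BODIPY 581/591 C11 at 2 µM final for 1 h at 37 °C. The red-to-green fluorescence shift was read by flow cytometry (488 nm excitation). At least 3 experiments were run, each in triplicate.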

| inhibition | Molecule |
| --- | --- |
| Active | c1ccc2c(c1)SCc1c-2[nH]c2ccccc12 |

biological target: T2, Polyunsaturated fatty acid lipoxygenase ALOX15; test: Inhibition of human 15-LOX-1 assessed as reduction in conversion of linoleic acid to 13(S)-HpODE incubated for 10 mins followed by linoleic acid addition by UV-absorbance analysis; settings: not given

| IC50 | Molecule |
| --- | --- |
| 50 to 61.4 µM | CCCCCc1cc(C(=O)NCCCC)c(N)s1 |
| 50 to 152 µM | CCCCN(CCCC)C(=O)c1cc(-c2ccccc2)sc1N |
| 50 to 519 µM | CCCCNC(=O)c1cc(-c2ccc(Cl)cc2)sc1N |
| 50 to 65.4 µM | CCCCNC(=O)c1cc(CCC)sc1N |
| 50 to 71.1 µM | CCCCNC(=O)c1cc(-c2ccc(Br)cc2)sc1N |
| 50 to 115 µM | CCCCNC(=O)c1cc(Cc2ccccc2)sc1N |
| 50 to 65.3 µM | CCCCNC(=O)c1cc(CC)sc1N |
| 50 to 81.7 µM | Nc1sc(-c2ccccc2)cc1C(=O)NCCCCc1ccccc1 |
| > 50 µM | CCCCNC(=O)c1c(N)sc(-c2ccccc2)c1CCCC |
| 50 to 67.3 µM | CCCCn1c(=O)[nH]c2sc(-c3ccccc3)cc2c1=O |
| > 50 µM | CCCCNC(=O)c1c(N)sc(-c2ccccc2)c1C |
| 50 to 354 µM | CCCCNC(=O)c1cc(C)sc1N |

| Molecule | IC50 |
| --- | --- |
| CCCCNC(=O)c1c(N)sc(-c2ccc(Cl)cc2)c1CCCC | > 50 µM |

compound: CCCCNC(=O)c1cc(-c2ccccc2)sc1N; test: Competitive inhibition of human 15-LOX-1 assessed as apparent Km at 15 uM by Lineweaver-Burk plot analysis (reference value: 9.1 +/- 3.4 microM); settings: not given; procedure, shortened: as §1

| Molecule | Km |
| --- | --- |
| B1 | 38.2 µM |
